Our source for the inhibition, IC50 and Ki values is ChEMBL document CHEMBL2384961, “Geranylated flavonoids displaying SARS-CoV papain-like protease inhibition from the fruits of Paulownia tomentosa” (Bioorg Med Chem, 2013).

Assay [1] has as its system Severe acute respiratory syndrome-related coronavirus. The experiment in a line: (§1) Inhibition of SARS coronavirus papain-like protease (1541 to 1855 amino acids) expressed in Escherichia coli BL21 (DE3) using Z-RLRGG-AMC as substrate by fluorogenic assay. In outline: (§2)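 Protease domain construct His-tagged, purified by nickel affinity, ion-exchange and gel filtration, tag removed by TEV. […] AMC release followed continuously at ex 360/em 460 nm. IC50 is the concentration giving 50% activity loss; three repeat experiments, standard deviation.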

The nature of assay [2]: as §1. Also noted: species or system Severe acute respiratory syndrome-related coronavirus. In outline:
as §2

Assay [3] in a line: Mixed-type of inhibition of SARS coronavirus papain-like protease (1541 to 1855 amino acids) expressed in Escherichia coli BL21 (DE3) using Z-RLRGG-AMC as substrate by Dixon plot analysis. Further details: species or system Severe acute respiratory syndrome-related coronavirus.

pIC50, pKi: −log10 of the molar value.

The pIC50 is −log10 of the IC50, conventionally taken in molar units. High values mean a small IC50, low ones a large IC50. For orientation: pKi means the Ki on a negative log10 scale, so that one unit is a factor of ten. A lower pKi goes with a large Ki. As for `COc1ccc([C@H]2Oc3cc(O)c(C/C=C(\C)CCC=C(C)C)c(O)c3C(=O)[C@@H]2O)cc1O`, the inhibition entry in assay [1] was “Dose-dependent effect”. The same compound showed a pIC50 in assay [2] of 5.04. This compound also had a pKi in assay [3] of 5.20.

For the compound `COc1cc([C@H]2Oc3cc4c(c(O)c3C(=O)[C@@H]2O)CCC(C)(CCCC(C)(C)O)O4)ccc1O` (some centres undefined), the inhibition result in assay [1] was “Dose-dependent effect”. The compound also had a pIC50 in assay [2] of 5.30. Besides, the pKi in assay [3] was 5.43.

Turning to `COc1cc([C@@H]2CC(=O)c3c(cc(O)c(C/C=C(\C)CCC=C(C)C)c3O)O2)cc(OC)c1O`, the inhibition entry in assay [1] was “Dose-dependent effect”. This compound also gave a pIC50 in assay [2] of 4.86. The compound also showed a pKi in assay [3] of 5.08.

`CC(C)=CCC/C(C)=C/Cc1c(O)cc2c(c1O)C(=O)C[C@@H](c1ccc(O)cc1)O2` [BONANNIONE A]: the inhibition entry in assay [1] is “Dose-dependent effect”. In addition, in assay [2], the pIC50 is 4.84. The compound also gave a negative-log Ki (pKi) in assay [3] of 5.11.

In the case of `CC(C)=CCC/C(C)=C/Cc1c(O)cc2c(c1O)C(=O)C[C@@H](c1ccc(O)c(O)c1)O2` [NYMPHAEOL A], the inhibition entry in assay [1] was “Dose-dependent effect”. For the same compound, the pIC50 in assay [2] was 4.98. Also, the pKi in assay [3] is 5.29.

For the compound `COc1cc([C@@H]2CC(=O)c3c(cc(O)c(C/C=C(\C)CCC=C(C)C)c3O)O2)ccc1O`, the inhibition entry in assay [1] was “Dose-dependent effect”. Moreover, the pIC50 in assay [2] is 4.88. In assay [3], this compound had a pKi of 5.15.

For the compound `COc1ccc([C@@H]2CC(=O)c3c(cc(O)c(C/C=C(\C)CCC=C(C)C)c3O)O2)cc1O`, the inhibition result in assay [1] is “Dose-dependent effect”. For the same compound, in assay [2], the pIC50 was 4.90. The compound also showed a negative logarithm of the Ki (pKi) in assay [3] of 5.16.

`COc1cc([C@@H]2CC(=O)c3c(cc4c(c3O)CCC(C)(CCCC(C)(C)O)O4)O2)cc(OC)c1O` (some centres undefined): the inhibition entry in assay [1] was “Dose-dependent effect”. The compound further had a pIC50 in assay [2] of 4.90. In addition, in assay [3], the negative-log Ki (pKi) is 4.89.

As for `CC(C)(O)CCCC1(C)CCc2c(cc3c(c2O)C(=O)C[C@@H](c2ccc(O)c(O)c2)O3)O1` (some centres undefined), the inhibition entry in assay [1] was “Dose-dependent effect”. This compound had a pIC50 in assay [2] of 5.21. The compound further showed a pKi in assay [3] of 5.32.

As to `COc1cc([C@H]2Oc3cc(O)c(C/C=C(\C)CCC=C(C)C)c(O)c3C(=O)[C@@H]2O)ccc1O`, the inhibition result in assay [1] was “Dose-dependent effect”. For the same compound, the pIC50 in assay [2] was 5.02. In assay [3], the pKi was 5.18.

For `COc1cc([C@@H]2CC(=O)c3c(cc4c(c3O)CCC(C)(CCCC(C)(C)O)O4)O2)cc(O)c1OC` (some centres undefined), the inhibition result in assay [1] is “Dose-dependent effect”. For the same compound, the pIC50 in assay [2] is 4.94. The compound also had a pKi in assay [3] of 5.30.

On to `COc1ccc([C@@H]2CC(=O)c3c(cc4c(c3O)CCC(C)(CCCC(C)(C)O)O4)O2)cc1O` (some centres undefined), for which, in assay [1], the inhibition result is “Dose-dependent effect”.
